High-throughput results from PubChem BioAssay.
PMI act: activators of human PMI, primary screen, biochemical, fluorescence intensity, near-Km mannose 6-phosphate; Mannose-6-phosphate isomerase (Homo sapiens), P34949; purified human PMI, coupled resazurin fluorescence, 20 min; hits give high values; 1 = vehicle control, 0 substrate-free wells; activation factor at 20 µM; 190,000 compounds, 0.005% hits; AID 1214, 2008;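 active = activation factor of 2 or more at 20 µM, relative to plate controls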
Target sequence (P34949 whole entry, looked up): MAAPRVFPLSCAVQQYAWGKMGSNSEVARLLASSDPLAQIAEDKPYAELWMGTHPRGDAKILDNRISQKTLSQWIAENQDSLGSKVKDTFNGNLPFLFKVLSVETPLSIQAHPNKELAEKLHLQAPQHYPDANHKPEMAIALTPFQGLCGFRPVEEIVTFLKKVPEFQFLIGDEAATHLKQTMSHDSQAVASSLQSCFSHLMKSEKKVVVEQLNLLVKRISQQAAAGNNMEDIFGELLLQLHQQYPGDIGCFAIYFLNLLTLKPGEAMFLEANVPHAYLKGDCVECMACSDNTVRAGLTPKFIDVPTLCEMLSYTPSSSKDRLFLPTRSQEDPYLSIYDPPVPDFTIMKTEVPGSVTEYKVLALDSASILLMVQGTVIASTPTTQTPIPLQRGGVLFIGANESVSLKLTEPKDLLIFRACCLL
Diaph act CS: compounds boosting diaphorase resazurin reduction – biochemical, uHTS, resorufin fluorescence, counter-screen for diaphorase-coupled primary assays, primary screen | 190,000 compounds, 0.005% hits | activation factor at 20 µM | Diaphorase/resazurin coupled assay, 16 min; hits give high values; 1 = vehicle wells, 0 = NADH-free wells | AID 1229, 2008;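 active = diaphorase activity raised at least twofold by the compound at 20 µM; inactive = activation factor below 2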
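Material: purified diaphorase enzyme from Clostridium kluyveri; Also added: 0.114 mM NADH and 0.1 mM resazurin, final amounts; Doses: single compound dose of 20 µM, 1% DMSO final; Times: 16 min enzyme reaction, ambient temperature; Detection: resorufin fluorescence, excitation 544 nm, emission 590 nm; Measure: increased resorufin signal from activators or reducing compounds.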
PMI act hi M6P: human PMI activators, high substrate, primary screen, biochemical, fluorescence intensity, near-saturating mannose 6-phosphate; 190,000 compounds, 0.34% hits; coupled PMI enzyme assay, resazurin fluorescence, 20 min; hits give high values; 1 = untreated enzyme, 0 = substrate-free blank; activation factor at 20 µM; Mannose-6-phosphate isomerase (Homo sapiens), P34949;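 active = activation factor of 2 or more at 20 µM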
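Test system – human PMI in coupled enzyme assay · Timing – 20 min incubation at room temperature · Detection – Diaphorase-driven resazurin-to-resorufin fluorescence, excitation 544, emission 590 nm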
Tb hexokinase: Trypanosoma brucei hexokinase 1 inhibitors, primary screen, biochemical, G6PDH-coupled NADH absorbance, MLSCN library. hexokinase 1 [Trypanosoma brucei]. recombinant TbHK1, G6PDH-coupled NADH A340. inhibition, % at 10 µM. 220,000 compounds, 0.11% hits;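 active = inhibition of 50% or more in the single-dose primary screen; inactive = inhibition below 50%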
G6PDH counter-1: L. mesenteroides G6PDH inhibitors, counter-screen for G6PDH-coupled screening assays, biochemical, Leuconostoc mesenteroides enzyme. Purified L. mesenteroides G6PDH, diaphorase/resazurin coupled fluorescence, 45 min. inhibition, % at 5 µM. 200,000 compounds, 0.12% hits. AID 1020, 2008; in the data active = inhibition above about 50%
Diaph inh CS: diaphorase inhibitors and chemical oxidizers, primary screen, counter-screen for diaphorase-coupled primary assays, biochemical, uHTS, resorufin fluorescence | diaphorase resazurin-to-resorufin fluorescence, NADH, 16 min; bacterial (C. kluyveri) enzyme, not human | inhibition, % at 20 µM | 190,000 compounds, 0.69% hits;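 active = primary screen inhibition at 20 µM above a set limit, cut at about 50% in these data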;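 note: plate controls were DMSO with full reaction for no effect and wells lacking NADH for full effect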
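Benchmarks: positive control wells lacking NADH, neutral wells with DMSO only. System: bacterial diaphorase enzyme (C. kluyveri). Input: 0.14 U/mL diaphorase, enzyme working solution. Detection: resorufin fluorescence, excitation 544 nm, emission 590 nm. Times: 16-min room-temperature incubation before reading.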
G6PDH counter-2: Leuconostoc G6PDH inhibition, confirmation, counter-screen for TbHK1 inhibitor project, biochemical, DPI cherry-picked compounds, single concentration | shares compounds with Tb hexokinase | purified G6PDH, NADH absorbance, 1 h | inhibition, % at 10 µM | 210 compounds, 7% hits;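 active = at least 50% inhibition in the glucose-6-phosphate dehydrogenase coupled counterscreen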
TbHK1 confirm: TbHK1 inhibitor retest, confirmation, biochemical, DPI cherry-picked primary actives | shares compounds with Tb hexokinase | recombinant TbHK1, G6PDH-coupled NADH A340 absorbance | 210 compounds, 10% hits | inhibition, % at 10 µM;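 active = inhibition of at least 50% in both of the two screening runs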;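 note: 0% and 100% set by the maximum and minimum signal control wells on each plate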
Numbers without * were called inactive; / = not tested or not shown. This is a sample that favours compounds with a hit; in the whole collection about 1.1% have one here.

SMILES | PMI act | Diaph act CS | PMI act hi M6P | Tb hexokinase | G6PDH counter-1 | Diaph inh CS | G6PDH counter-2 | TbHK1 confirm
Cc1ccccc1N=Nc1ccc(O)c2ncccc12 | 1.1 | 0.9 | 0.7 | 64.5* | 4.2 | 11.8 | -3.6 | -7.7
Oc1ccc(C=Nc2cccc3ncccc23)c(O)c1 | 0.5 | 0.5 | 0.6 | -34.3 | -39.7 | 45.1 | / | /
COc1ccc(C2(C)NC(=O)N(Cc3cc(Cl)cc4c3OCOC4)C2=O)cc1OC (configuration not stated) | 0.8 | 0.9 | 1 | 52.9* | 2.1 | 7.8 | -7.9 | -0.7
COc1ccc(CN2CCC(CO)(Cc3ccccc3C(F)(F)F)CC2)c(F)c1 | 1.1 | 0.9 | 1 | 7.5 | 2.2 | 11.3 | / | /
Cn1c(=O)[nH]c(=O)c2c1nc(N1CCCCC1)n2CCOc1ccccc1 | 1 | 0.9 | 0.9 | 55.2* | -2.5 | 12.7 | 4.2 | 2.1
CCOc1ccc(N2CC(=O)N/C2=N\c2nc(C)cc(C)n2)cc1 | 1 | 0.8 | 1 | 69.4* | 2.8 | 17.3 | -9.1 | -8.2
Cc1ccc(N2NC(=O)/C(=C/c3ccc(-c4ccc(Cl)c(C(=O)O)c4)o3)C2=O)cc1 | 1 | 0.8 | 0.8 | 11.3 | 8.3 | 22.9 | / | /
Cc1ccc(-c2ccc(=O)n(CC(=O)NCc3ccc(F)cc3)n2)cc1 | 1.1 | 1 | 1.2 | -0.8 | -0.8 | 4.4 | / | /
COc1ccc(CC/C(=N\O)C2(O)CCCCC2)cc1 | 1 | 0.8 | 0.9 | 73.7* | 8.0 | 16.8 | -4.0 | 3.6
CC1CCC(NC(=O)c2ccc(CS(=O)(=O)Cc3ccccc3F)o2)CC1 (configuration not stated) | 0.9 | 0.8 | 0.9 | 61.4* | 6.4 | 18.5 | -3.7 | 6.6
O=C(CCl)Nc1cccc(S(=O)(=O)NC2=NCCC2)c1 | / | / | / | -11.3 | / | / | / | /
COc1ccc2nc(N3C(=O)/C(=C/c4ccc(Cl)cc4)NC3=S)sc2c1 | 1.2 | 1 | 1.1 | 50.1* | 4.7 | 4.9 | -107.6 | -23.0
CCC(C)NC(=O)COc1ccc(OCc2ccccc2)cc1 (configuration not stated) | 1 | 0.9 | 0.9 | -6.2 | 4.1 | 8.0 | / | /
COc1cc(-c2nnn(CC(=O)NC3CCS(=O)(=O)C3)n2)ccc1OCc1ccccc1 (configuration not stated) | 1 | 0.9 | 0.9 | 66.2* | 2.9 | 11.2 | -38.4 | 0.7
[NH-]c1ncnc2c1N=C[N+]2=CC=CCO | / | / | / | 6.5 | / | / | / | /
O=C(c1ccccc1)c1coc2ccc(O)c(Cl)c12 | 1 | 1 | 1.1 | 4.9 | 12.2 | -2.9 | / | /
CSc1nnc(-c2ccccc2)c(-c2ccccc2)n1 | / | / | / | -20.1 | / | / | / | /
C1CCN=C(Nc2nn[nH]n2)CC1 | 1.1 | 0.9 | 1.2 | 54.8* | 8.5 | 7.2 | -5.3 | -9.8
O=C(CSc1nnc(COc2ccccc2)o1)NCCc1ccccc1 | 1 | 0.8 | 1 | 73.4* | -6.8 | 16.9 | -8.6 | -22.3
CCCCCCn1c(N2CCN(c3cccc(Cl)c3)CC2)nc2c1c(=O)[nH]c(=O)n2C | 0.9 | 0.8 | 0.9 | 59.4* | -2.0 | 21.6 | -49.7 | 14.0
O=[N+]([O-])c1ccc(N/N=C/c2cccc(O)c2O)c(S(=O)(=O)N2CCOCC2)c1 | 0.8 | 0.6 | 0.6 | -3.1 | 31.0 | 36.2 | / | /
O=Cc1ccc(O)c(O)c1 | 0.7 | 0.6 | 1.1 | -25.7 | 23.7 | 44.3 | / | /
Cc1[nH]n(-c2ccccc2)c(=O)c1C=Nc1ccc2[nH]c(=O)[nH]c2c1 | 0.9 | 0.7 | 0.9 | -16.6 | -16.9 | 29.0 | / | /
COc1ccc(/C=C/C(=O)NC(=S)NNC(=O)c2cccs2)cc1OC | / | / | / | -57.2 | / | / | / | /
